According to ChEMBL document CHEMBL1148082, “Cucurbitacins, cell adhesion inhibitors from Conobea scoparioides” (J Nat Prod, 1994):
Activity calls are given as the source filed them. No cut-off for these calls is given here.

Tests used:
Homo sapiens [1] = organism: Homo sapiens; experiment: Inhibition of actin polymerization in fMLP-stimulated human neutrophils assessed as positive fluorescence signal at 0.33 uM
In short: (§1)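 Human peripheral blood neutrophils were preincubated with compound for 45 min at 37° in PBS with Ca²⁺/Mg²⁺ and 10% fetal calf serum. They were then stimulated with fMLP (1 × 10⁻⁸ M final) for 1 min at 37°. Cells were fixed and permeabilized for at least 30 min at room temperature in 3% paraformaldehyde with lysophosphatidylcholine (12.5 µg/ml), pH 7.6. They were then stained with NBD-phalloidin for 15 min at 37° and analysed by flow cytometry (ex 488, em 530 nm). The value is the percent of cells with fluorescence above background.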

Homo sapiens [2] = organism: Homo sapiens; experiment: Inhibition of actin polymerization in fMLP-stimulated human neutrophils assessed as positive fluorescence signal at 3.3 uM; in short: as §1
JY [3] = experiment: Cytotoxicity against human JY cells assessed as inhibition of thymidine uptake at 0.3 uM by scintillation counting; format: functional
In short: (§2)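 PKH26-stained JY cells were held at 37° with compound (0.3, 1.0, 3.3 or 50 μM) for 24 h and pulsed with tritiated thymidine during the last 5 h. Uptake was counted by scintillation and expressed as % inhibition.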

JY [4] = experiment: Effect on cell activation in human JY cells assessed as inhibition of Ca2+ flux; format: functional, cell-based
Homo sapiens [5] = organism: Homo sapiens; experiment: Inhibition of actin polymerization in fMLP-stimulated human neutrophils assessed as positive fluorescence signal at 1 uM; in short: as §1
[6] = target: Protein kinase C (PKC) (Homo sapiens) (UniProt O94806+P41743+P17252+P05129+Q05655+P05771+Q05513+Q02156+P24723+Q15139+Q04759); experiment: Inhibition of PKC in human JY cells; format: cell-based
JY [7] = experiment: Cytotoxicity against human JY cells assessed as inhibition of thymidine uptake at 3.3 uM by scintillation counting; format: functional; in short: as §2
JY [8] = experiment: Cytotoxicity against human JY cells assessed as inhibition of thymidine uptake at 50 uM by scintillation counting; format: functional; in short: as §2
JY [9] = experiment: Cytotoxicity against human JY cells assessed as inhibition of thymidine uptake at 1 uM by scintillation counting; format: functional; in short: as §2
JY [10] = experiment: Cytotoxicity against human JY cells assessed as inhibition of thymidine uptake up to 5 hrs; format: functional, cell-based
In short: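 Proliferation assay in PKH26-stained JY cells exposed to test compounds at 37° for 5 h, with a tritiated thymidine pulse over the final 5 h. Thymidine uptake was quantitated by scintillation counting.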

JY [11] = experiment: Cytotoxicity against human JY cells up to 45 mins; format: functional, cell-based
In short: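 Washout format: stained JY cells were treated with compounds for 45 min, matching the adhesion assay length, then washed extensively. Cells were then either incubated 24 h with a tritiated thymidine pulse in the last 5 h and scintillation counting, or run in the 48-h MTT assay.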

JY [12] = experiment: Cytotoxicity against human JY cells after 48 hrs by MTT assay; format: functional, cell-based
In short: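 PKH26-stained JY cells incubated at 37° with test compounds for 48 h. MTT added for the last 4 h. Cells and formazan crystals were solubilized, and colour was read on an ELISA plate reader.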

Homo sapiens [13] = organism: Homo sapiens; experiment: Inhibition of actin polymerization in fMLP-stimulated human neutrophils assessed as positive fluorescence signal at 10 uM; in short: as §1

For `CC(C)(O)CCC(=O)[C@](C)(O)[C@H]1[C@H](O)C[C@@]2(C)[C@@H]3CC=C4[C@@H](C[C@H](O)C(=O)C4(C)C)[C@]3(C)C(=O)C[C@]12C` [CUCURBITACIN R], the inhibition (Homo sapiens [1]) was 79.2%, the inhibition (Homo sapiens [2]) was 86% and the inhibition at 0.3 µM (JY [3]) was 20%. The Activity (JY [4]) was “inactive”, the inhibition (Homo sapiens [5]) was 82.8% and the Activity [6] was “inactive”. It also gave an inhibition at 3.3 µM (JY [7]) of 7%, an inhibition at 50 µM (JY [8]) of 74% and an inhibition at 1 µM (JY [9]) of 22%.
Work on `CC(=O)OC(C)(C)/C=C/C(=O)[C@](C)(O)[C@H]1[C@H](O)C[C@@]2(C)[C@@H]3CC=C4[C@H](C[C@H](O)C(=O)C4(C)C)[C@]3(C)C(=O)C[C@]12C` [CUCURBITACIN B] yielded an inhibition (Homo sapiens [1]) of 29.8%, an inhibition (Homo sapiens [2]) of 9.6% and an inhibition at 0.3 µM (JY [3]) of 39%. The inhibition (Homo sapiens [5]) was 19.5%, the inhibition at 3.3 µM (JY [7]) was 71% and the inhibition at 1 µM (JY [9]) was 63%.
In the case of `CC(C)(O)CCC(=O)[C@@](C)(O)C1[C@H](O)C[C@@]2(C)[C@@H]3CC=C4C(C=C(O)C(=O)C4(C)C)[C@]3(C)C(=O)C[C@]12C` (stereo partly specified) [CUCURBITACIN L], the inhibition (Homo sapiens [1]) is reported as 86.2%, the inhibition (Homo sapiens [2]) is reported as 77.7% and the inhibition (Homo sapiens [5]) is reported as 79.2%. It also gave an inhibition at 50 µM (JY [8]) of 69%.
With `CC(C)(O)/C=C/C(=O)[C@](C)(O)[C@H]1[C@H](O)C[C@@]2(C)[C@@H]3CC=C4[C@@H](C=C(O)C(=O)C4(C)C)[C@]3(C)C(=O)C[C@]12C` [CUCURBITACIN I] the inhibition (Homo sapiens [1]) was 60.5%, the inhibition (Homo sapiens [2]) was 20.5% and the inhibition at 0.3 µM (JY [3]) was 34%. For the same compound, the Activity (JY [4]) was “inactive”, the inhibition (Homo sapiens [5]) was 15.3% and the Activity [6] was “inactive”. It also gave an inhibition at 3.3 µM (JY [7]) of 58% and an inhibition at 1 µM (JY [9]) of 63%.
In the case of `CC(=O)OC(C)(C)/C=C/C(=O)[C@](C)(O)[C@H]1[C@H](O)C[C@@]2(C)[C@@H]3CC=C4[C@@H](C=C(O)C(=O)C4(C)C)[C@]3(C)C(=O)C[C@]12C` [CUCURBITACIN E], the inhibition (Homo sapiens [1]) is reported as 21.5%, the inhibition (Homo sapiens [2]) is reported as 3.8% and the inhibition at 0.3 µM (JY [3]) is reported as 19%. For the same compound, the Activity (JY [4]) was “inactive”, the Activity (JY [10]) was “inactive” and the inhibition (Homo sapiens [5]) was 24.7%. For the same compound, the Activity (JY [11]) was “Toxic”, the Activity [6] was “inactive” and the inhibition at 3.3 µM (JY [7]) was 68%. For the same compound, the inhibition at 1 µM (JY [9]) was 60% and the Activity (JY [12]) was “Active”.
`CC(C)(O)/C=C/C(=O)[C@](C)(O)[C@H]1[C@H](O)C[C@@]2(C)[C@@H]3CC=C4[C@@H](C[C@H](O)C(=O)C4(C)C)[C@]3(C)C(=O)C[C@]12C` [CUCURBITACIN D] gave an inhibition (Homo sapiens [1]) of 75.2%, an inhibition (Homo sapiens [2]) of 24.3% and an inhibition at 0.3 µM (JY [3]) of 12%. The inhibition (Homo sapiens [5]) was 64.6%, the inhibition at 3.3 µM (JY [7]) was 58% and the inhibition at 1 µM (JY [9]) was 45%.
`C=C1[C@@H](C)[C@H]2[C@H](Cc3ccccc3)NC(=O)[C@]23OC(=O)/C=C/[C@H](O)CCC[C@@H](C)C/C=C/[C@H]3[C@@H]1O` showed an inhibition (Homo sapiens [5]) of 45.5% and an inhibition (Homo sapiens [13]) of 4.2%.
